How the values were obtained:
[1] = system: Human immunodeficiency virus 2; assay: Antiviral activity against HIV2 ROD infected in human MT4 cells assessed as inhibition of virus-induced cytopathic effect by MTT assay; type: functional, organism-based
Summary of the method: (§1)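 Infected MT-4 cells (HIV-1 IIIB or HIV-2 ROD), protection from viral cytopathic effect read by MTT assay; EC50 = concentration giving 50% inhibition of cytopathic effect. CC50 from mock-infected MT-4 cells.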

[2] = system: Human immunodeficiency virus 1; assay: Antiviral activity against NNRTI-resistant HIV1 NL4-3 with reverse transcriptase K103N mutation infected in human CEM-SS cells assessed as inhibition of virus-induced cytopathic effect by XTT assay; type: functional, organism-based; conditions: Human immunodeficiency virus 1, NL4-3, CEM-SS
Summary of the method: (§2)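 XTT cytoprotection readout in CEM-SS cells infected with HIV-1 RF or with HIV-1 NL4-3 carrying RT K103N or Y181C. EC50 is the concentration giving 50% inhibition of virus-induced cytopathic effect.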

[3] = system: Human immunodeficiency virus 1; assay: Antiviral activity against NNRTI-resistant HIV1 NL4-3 with reverse transcriptase Y181C mutation infected in human CEM-SS cells assessed as inhibition of virus-induced cytopathic effect by XTT assay; type: functional, organism-based; conditions: Human immunodeficiency virus 1, NL4-3, CEM-SS; summary of the method: as §2
[4] = system: Human immunodeficiency virus 1; assay: Antiviral activity against HIV1 RF infected in human CEM-SS cells assessed as inhibition of virus-induced cytopathic effect by XTT assay; type: functional, organism-based; conditions: Human immunodeficiency virus 1, RF; summary of the method: as §2
[5] = (§3) Cytotoxicity against human MT4 cells; type: cell-based; conditions: MT4 cells
Summary of the method: (§4)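 Mock-infected MT-4 cells, handled alongside the MTT antiviral assay run with HIV-1 IIIB and HIV-2 ROD. CC50 is the concentration causing death of 50% of cells.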

[6] = (§5) Cytotoxicity against human CEM-SS cells; type: cell-based; conditions: CEM-SS cells
Summary of the method: (§6)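 Mock-infected CEM-SS cells, handled alongside the XTT antiviral assay. CC50 is the concentration causing death of 50% of cells.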

[7] = (§7) Stability in rat plasma; type: ADME, cell-free
Summary of the method: (§8)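 Compound incubated in reconstituted rat plasma with 1,1-diphenylethylene internal standard; remaining compound quantified by reversed-phase C18 HPLC, 8:2 acetonitrile-water, column at room temperature; half-life per replicate from regression of concentration versus time, averaged over two replicates.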

[8] = biological target: Human immunodeficiency virus type 1 reverse transcriptase (Human immunodeficiency virus 1, UniProt Q72547); assay: Inhibition of HIV1 reverse transcriptase p66/p51 using poly(rC)-oligo)dG) as template
Summary of the method: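 Purified recombinant HIV-1 RT p66/51 heterodimer; poly(rC)·oligo(dG) homopolymer template/primer; activity measured as 32P-labeled […] incorporated into nascent DNA across increasing inhibitor concentrations; IC50 derived.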

MT4 = assay: as §3; type: cell-based; conditions: mt4; summary of the method: as §4
CEM-SS = assay: as §5; type: cell-based; conditions: cem-ss; summary of the method: as §6
[9] = system: Human immunodeficiency virus 1; assay: Antiviral activity against HIV1 3B infected in human MT4 cells assessed as inhibition of virus-induced cytopathic effect by MTT assay; type: functional, organism-based; conditions: Human immunodeficiency virus 1, 3B; summary of the method: as §1
Plasma = assay: as §7; type: ADME, cell-free; summary of the method: as §8

| half-life [7] [min] | SMILES | EC50 [1] | EC50 [2] [nM] | EC50 [3] [nM] | EC50 [4] [nM] | CC50 [5] [nM] | CC50 [6] [nM] | IC50 [8] [nM] | CC50 (MT4) [nM] | CC50 (CEM-SS) [nM] | EC50 [9] [nM] | t1/2 (Plasma) [min] |
| --- | --- | --- | --- | --- | --- | --- | --- | --- | --- | --- | --- | --- |
| – | COC(=O)CCC/C=C(\c1cc(C)c(OC)c(C(=O)OC)c1)c1cc(C)c2oc(=O)n(C)c2c1 | Not Active | – | – | – | – | – | – | – | – | – | – |
| – | COC(=O)CCCC=C(c1cc(Br)c(OC)c(C(=O)OC)c1)c1cc(Br)c(OC)c(C(=O)OC)c1 | Not Active | 420 | 6100 | 100 | – | – | – | – | – | – | – |
| 12.4 | COC(=O)CCCC=C(c1cc(C#N)c(OC)c(C(=O)OC)c1)c1cc(C#N)c(OC)c(C(=O)OC)c1 | Not Active | – | – | 700 | > 100000 | 17000 | – | – | – | – | – |
| – | Cc1ccnc2c1NC(=O)c1cccnc1N2C1CC1 [NEVIRAPINE] | – | 600 | 800 | – | – | – | – | – | – | – | – |
| – | COc1c(C)cc(/C(=C\CCCc2nnc(C)o2)c2cc(C)c3oc(=O)n(C)c3c2)cc1C(=O)SC | Not Active | > 100000 | > 100000 | 70 | – | – | < 1 | 3900 | 3000 | 180 | 238 |

From ChEMBL document CHEMBL1154166, “Crystallographic study of a novel subnanomolar inhibitor provides insight on the binding interactions of alkenyldiarylmethanes with human immunodeficiency virus-1 reverse transcriptase” (J Med Chem, 2009)
